Experiment [1] addresses T1, Cannabinoid receptor 1 (Rattus norvegicus, UniProt P20272). Briefly: Displacement of [3H]SR141716A from CB1 receptor in rat cerebellar membrane after 90 mins by scintillation counting. It counts as cell membranes, Cerebellum. Summed up:
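Compounds were dissolved in DMSO, then diluted in 20 mM HEPES pH 7.4 with 1 mM MgCl2 and 0.5% fatty-acid-free BSA. Incubation was 30 °C for 90 min, stopped with ice-cold buffer and filtered on GF/C. Ki was derived by Cheng–Prusoff using fixed, independently measured Kd.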
On the technique in general: Loss of bound radioactivity is the signal in a displacement assay; it reports binding, not function.

The target of experiment [2] is T2, Fatty-acid amide hydrolase 1 (Rattus norvegicus) (UniProt P97612).
T2 sequence (whole entry): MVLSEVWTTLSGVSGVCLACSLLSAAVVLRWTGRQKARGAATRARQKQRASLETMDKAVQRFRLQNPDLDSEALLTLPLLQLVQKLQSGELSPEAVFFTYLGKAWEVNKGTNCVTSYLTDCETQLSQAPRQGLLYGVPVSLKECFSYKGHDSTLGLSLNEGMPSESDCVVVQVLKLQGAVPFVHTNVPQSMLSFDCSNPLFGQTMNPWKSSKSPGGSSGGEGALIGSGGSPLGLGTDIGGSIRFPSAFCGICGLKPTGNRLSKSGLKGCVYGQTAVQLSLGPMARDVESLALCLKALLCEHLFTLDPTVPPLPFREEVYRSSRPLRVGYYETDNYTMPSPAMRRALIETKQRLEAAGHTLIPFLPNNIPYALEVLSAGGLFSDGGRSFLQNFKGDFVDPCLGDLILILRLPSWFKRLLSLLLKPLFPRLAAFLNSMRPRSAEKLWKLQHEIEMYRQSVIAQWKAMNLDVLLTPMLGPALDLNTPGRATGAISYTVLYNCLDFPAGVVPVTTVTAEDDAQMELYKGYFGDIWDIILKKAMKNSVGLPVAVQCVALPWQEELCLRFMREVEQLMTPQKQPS
Briefly: Inhibition of FAAH in rat brain homogenates assessed as membrane bound [3H]anandamide level at 1 uM relative to control. Details: scale not given: the % may be the effect or the level left. The experiment is classed as tissue-based. Summed up:
(§1)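 Brain membrane FAAH. Tissue was homogenized in 50 mM Tris pH 8 with 0.32 M sucrose, spun at 1000g for 5 min, and the supernatant spun at 45,000g for 30 min. The pellet was solubilized in Tris at 0–4 °C, protein measured by Bradford, and samples stored at −70 °C. Substrate was arachidonyl-[1-3H]-ethanolamide, and [3H]ethanolamine was counted in the aqueous phase after chloroform extraction. Conditions were linear in time and protein; activity is given as % of control at 10^-6 and 10^-7 M.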

Experiment [3] concerns the target T2, Fatty-acid amide hydrolase 1 (Rattus norvegicus). As to the kind of experiment: Inhibition of FAAH in rat brain homogenates assessed as membrane bound [3H]anandamide level at 0.1 uM relative to control. The experiment is classed as tissue-based. Details: scale not given: the % may be the effect or the level left. Summed up: as §1
For experiment [4], the target named is T3, Cannabinoid receptor 2 (Rattus norvegicus) (UniProt Q9QZN9).
T3 sequence (whole entry): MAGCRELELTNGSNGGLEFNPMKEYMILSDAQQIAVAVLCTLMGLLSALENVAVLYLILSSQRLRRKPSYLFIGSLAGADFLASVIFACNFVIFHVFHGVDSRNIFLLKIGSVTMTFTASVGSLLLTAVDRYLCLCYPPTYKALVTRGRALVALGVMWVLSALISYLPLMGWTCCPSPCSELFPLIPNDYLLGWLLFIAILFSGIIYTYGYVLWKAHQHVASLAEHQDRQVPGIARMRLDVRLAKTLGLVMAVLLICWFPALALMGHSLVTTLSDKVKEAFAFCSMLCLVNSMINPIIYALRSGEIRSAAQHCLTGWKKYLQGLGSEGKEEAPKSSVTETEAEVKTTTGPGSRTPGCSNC
As to the kind of experiment: Displacement of [3H]WIN-55212-2 from CB2 receptor in rat cerebellar membrane at 0.001 nM after 90 mins by scintillation counting. It counts as cell membranes. Conditions: Cerebellum.

Experiment [5] has as its target Cannabinoid receptor 1 (Mus musculus) (UniProt P47746). As to the kind of experiment: Agonist activity at CB1 receptor in CD1 mouse vas deferens assessed as inhibition of electrically-evoked contraction at 0.01 to 1 nM after 15 mins. The experiment is classed as functional, tissue-based. Summed up: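 Vasa deferentia from male CD-1 mice (25–30 g) cycled through 5 min stimulation (15 pulses per min, 70 V, 15 Hz, 2 ms) and 10 min rest, with isometric force recorded. Doses were added stepwise at 15 min intervals, and Krebs was replaced before each dose. Inhibition was read 15 min after each dose against the last pre-agonist contraction (100%). One curve was built per tissue.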

In experiment [6] the target is T1, Cannabinoid receptor 1. Briefly: Displacement of [3H]WIN-55212-2 from CB1 receptor in rat cerebellar membrane after 90 mins by scintillation counting. It counts as cell membranes, Cerebellum. The gist of the method: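 Cerebellar membranes incubated in triplicate with radioligand ([3H]SR141716A 0.4 nM; [3H]WIN-55212-2 1 nM) and compound at 10^-5 to 10^-12 M final. Compounds were dissolved in DMSO, then diluted in 20 mM HEPES pH 7.4 with 1 mM MgCl2 and 0.5% fatty-acid-free BSA. Incubation was 30 °C for 90 min, stopped with ice-cold buffer and filtered on GF/C. Ki was derived by Cheng–Prusoff using fixed, independently measured Kd.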

The target in experiment [7] is T3, Cannabinoid receptor 2 (Rattus norvegicus). As to the kind of experiment: Displacement of [3H]WIN-55212-2 from CB2 receptor in rat cerebellar membrane at 10 uM after 90 mins by scintillation counting. The experiment is classed as cell membranes. Conditions: Cerebellum.

Structures are written as SMILES. The source made the active and inactive calls. The calls are words filed in the database; no cut-off is given here.

16 compounds from ChEMBL document CHEMBL1155235 (Eur J Med Chem, 2009) can be followed below.

Chain of Cannabinoid receptor 1 (Mus musculus) (P47746 whole entry): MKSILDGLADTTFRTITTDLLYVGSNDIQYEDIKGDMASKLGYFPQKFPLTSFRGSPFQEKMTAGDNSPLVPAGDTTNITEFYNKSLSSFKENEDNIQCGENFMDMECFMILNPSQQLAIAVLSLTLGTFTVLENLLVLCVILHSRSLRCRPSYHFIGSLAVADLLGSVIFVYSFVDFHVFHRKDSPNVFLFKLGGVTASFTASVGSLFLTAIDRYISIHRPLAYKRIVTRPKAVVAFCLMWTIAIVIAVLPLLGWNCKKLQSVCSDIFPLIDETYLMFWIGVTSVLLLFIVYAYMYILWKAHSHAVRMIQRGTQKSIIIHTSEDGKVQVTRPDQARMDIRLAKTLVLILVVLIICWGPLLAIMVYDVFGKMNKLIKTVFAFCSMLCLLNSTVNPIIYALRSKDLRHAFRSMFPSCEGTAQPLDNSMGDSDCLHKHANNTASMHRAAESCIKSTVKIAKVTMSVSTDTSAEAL
T1 sequence (P20272 whole entry): as the sequence (P47746 whole entry) above, with D95E counted along it

As to `CCCCCCCCCCCCCCCCCCNS(=O)(=O)NCCC`, the results for the Ki on Cannabinoid receptor 1 [1] and on Cannabinoid receptor 1 [6] were 9.1 µM and greater than 10 µM, respectively. The values for the Activity in experiment [2] and in experiment [3] were 110% and 109%, respectively. Further, the result in experiment [4] and in experiment [7] was inactive. Also, the inhibition result in experiment [5] was “inactive”.

In the case of `CCCCC/C=C\C/C=C\CCCCCCCCNS(N)(=O)=O`, on Cannabinoid receptor 1 [1], the Ki – broadly, the dissociation constant of the complex between target and ligand, obtained from inhibition or displacement – was determined as 6.41 µM. In addition, the inhibition result in experiment [5] was “inactive”.

`CCCCC/C=C\C/C=C\C/C=C\C/C=C\CCCCNS(N)(=O)=O`: on Cannabinoid receptor 1 [1], the affinity corresponds to a Ki of 4.01 µM. In addition, the inhibition entry in experiment [5] is “inactive”.

On Cannabinoid receptor 1 [1], `CCCCC/C=C\C/C=C\CCCCCCCCNS(=O)(=O)NCCC` displayed a Ki of 7.19 µM. In addition, the inhibition entry in experiment [5] was “inactive”.

As to `CCCCCCCC/C=C\CCCCCCCCNS(N)(=O)=O`, the affinity on Cannabinoid receptor 1 [1], expressed as Ki, was 1.89 µM. The Activity in experiment [2] was 102%; in experiment [3], 100%. Moreover, the inhibition entry in experiment [5] is “inactive”.

Consider `CCCCCCCC/C=C\CCCCCCCCNS(=O)(=O)NCCC`, for which, on Cannabinoid receptor 1 [1], the Ki was greater than 10 µM. Besides, the Activity in experiment [2] came to 96.5%; in experiment [3], 101%. In addition, the inhibition result in experiment [5] was “inactive”.

`CCCCCCCCCCCCCCCCCCNS(N)(=O)=O`: the Ki on Cannabinoid receptor 1 [1] is greater than 10 µM. Moreover, the Activity stood at 99.4% in experiment [2] and 106% in experiment [3]. In experiment [5], the inhibition entry is “inactive”.

For `CCCNS(=O)(=O)NC1C2CC3CC(C2)CC1C3` (configuration not stated), the Ki on Cannabinoid receptor 1 [1] was 6.67 µM; at Cannabinoid receptor 1 [6], greater than 10 µM. For the same compound, the outcome in experiment [4] and in experiment [7] was inactive. Further, the inhibition entry in experiment [5] was “inactive”.

For `CCCNS(=O)(=O)NC12CC3CC(CC(C3)C1)C2`, the Ki on Cannabinoid receptor 1 [1] came to 8.58 µM; on Cannabinoid receptor 1 [6] it was 4.23 µM. The Activity is 92.6% in experiment [2] and 90.4% in experiment [3]. In addition, the outcome in experiment [4] and in experiment [7] was inactive. Also, in experiment [5], the inhibition entry was “inactive”.

Consider `CCCCCCCCCCCCCCNS(N)(=O)=O`, for which the Activity in experiment [2] and in experiment [3] was 109% in each case.

Consider `NS(=O)(=O)NC1C2CC3CC(C2)CC1C3` (configuration not stated), for which the inhibition entry in experiment [5] was “inactive”.

`CCCNS(=O)(=O)NC(C)C12CC3CC(CC(C3)C1)C2` (configuration not stated): the inhibition constant (Ki) was greater than 10 µM at Cannabinoid receptor 1 [1] and greater than 100 µM on Cannabinoid receptor 1 [6]. Besides, the outcome in experiment [4] and in experiment [7] was inactive. Further, the inhibition result in experiment [5] was “inactive”.

`CCCCC/C=C\C/C=C\C/C=C\C/C=C\CCCCNS(=O)(=O)NCCC` returned a Ki on Cannabinoid receptor 1 [1] of 2.34 µM. Also, the inhibition result in experiment [5] is “inactive”.

With `CC(NS(N)(=O)=O)C12CC3CC(CC(C3)C1)C2` (configuration not stated), the inhibition result in experiment [5] was “inactive”.

Take `CCCCCCCCCCCCCCCCNS(N)(=O)=O`: the results for the Activity in experiment [2] and in experiment [3] were 103% and 114%, respectively.

On to `CCCCCCCCCCCCNS(N)(=O)=O`, for which the figures for the Activity in experiment [2] and in experiment [3] were 99.3% and 108%, respectively.
